Where only a bound is given, the exact number is not on record here.

We go through six molecules from PMC8349895 (Bioorganic & medicinal chemistry letters, 2021).

Series [1] has as its target T1, hM1 (Homo sapiens, UniProt P11229).
T1 sequence (P11229 1-460): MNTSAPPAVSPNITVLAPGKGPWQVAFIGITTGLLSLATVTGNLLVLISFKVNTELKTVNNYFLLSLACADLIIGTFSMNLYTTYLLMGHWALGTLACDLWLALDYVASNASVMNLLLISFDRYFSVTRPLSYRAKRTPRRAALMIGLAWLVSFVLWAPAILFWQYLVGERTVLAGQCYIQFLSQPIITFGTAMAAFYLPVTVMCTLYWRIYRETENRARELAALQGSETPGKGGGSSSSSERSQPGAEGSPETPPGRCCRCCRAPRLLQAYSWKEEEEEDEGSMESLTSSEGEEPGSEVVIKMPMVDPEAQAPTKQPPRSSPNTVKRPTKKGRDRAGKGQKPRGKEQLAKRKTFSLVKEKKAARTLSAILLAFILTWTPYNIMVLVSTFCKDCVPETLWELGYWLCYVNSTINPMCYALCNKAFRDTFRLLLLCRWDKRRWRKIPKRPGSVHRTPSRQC
Put plainly: Calcium mobilization PAM assay in hM1-CHO cells with EC20 acetylcholine. Format: cell-based. As to conditions: PAM mode.

Another series has as its target T2, hM4 (Homo sapiens, UniProt P08173).
T2 sequence (P08173 1-479): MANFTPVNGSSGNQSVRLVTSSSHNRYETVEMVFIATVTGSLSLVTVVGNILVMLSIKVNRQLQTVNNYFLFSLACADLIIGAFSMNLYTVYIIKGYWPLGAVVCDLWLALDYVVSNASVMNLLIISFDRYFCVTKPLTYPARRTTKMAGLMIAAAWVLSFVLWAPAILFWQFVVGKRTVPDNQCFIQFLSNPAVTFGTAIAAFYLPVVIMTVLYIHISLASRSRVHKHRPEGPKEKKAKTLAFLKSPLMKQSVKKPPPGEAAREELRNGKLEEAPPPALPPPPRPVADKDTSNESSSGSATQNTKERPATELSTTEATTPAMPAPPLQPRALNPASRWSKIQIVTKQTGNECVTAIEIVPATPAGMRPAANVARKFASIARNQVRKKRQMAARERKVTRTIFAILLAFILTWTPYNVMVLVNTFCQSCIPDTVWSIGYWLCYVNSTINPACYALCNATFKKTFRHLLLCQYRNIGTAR
Nature of the series: Calcium mobilization PAM selectivity assay, hM4. The format is cell-based.

Series [2] addresses T1, hM1. Nature of the series: Calcium mobilization agonist mode in hM1-CHO cells, no exogenous ACh. Format: cell-based. As to conditions: no exogenous acetylcholine. The essentials: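 Calcium mobilization in CHO cells expressing human M1, run without added acetylcholine to measure direct agonist activity and derive agonist EC50. Values are means of one to three independent experiments, each run in triplicate.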

The nature of series [3]: Predicted hepatic clearance, human. Format: in vitro ADME.
The nature of series [4]: Predicted hepatic clearance, rat. Format: in vitro ADME.

Turning to `Cn1cc2c(-c3cc(F)c(CN4Cc5nc[nH]c5C4=O)c(F)c3)cccc2n1` [Compound 8a], the “hM1 activity (in words)” value on hM1 [1] was “inactive”.
For `Cn1cc2cc(-c3ccc(CN4Cc5ncsc5C4=O)c(F)c3)ccc2n1` [Compound 8b], on hM4, the EC50 was over 10 µM. Moreover, at hM1 [2], the hM1 agonist activity entry is recorded as “devoid of any hM1 agonist activity”. For the same molecule, the hClhep in series [3] is 10.4 mL/min/kg. For the same molecule, the rClhep in series [4] is listed as 43 mL/min/kg.
With `Cn1cc2c(-c3cc(F)c(CN4Cc5ncoc5C4=O)c(F)c3)cccc2n1` [Compound 12a], the “hM1 activity (in words)” value at hM1 [1] was “inactive”.
On the same count and under the same terms, the entry for `Cn1cc2c(-c3cc(F)c(CN4Cc5ocnc5C4=O)c(F)c3)cccc2n1` [Compound 12b] is “inactive”.
With `Cn1cc2c(-c3cc(F)c(CN4Cc5cnn(CC6CCCO6)c5C4=O)c(F)c3)cccc2n1` (stereo not drawn) [Compound 20a], at hM4, the EC50 is over 10 µM. Moreover, the hM1 agonist activity entry at hM1 [2] was “devoid of any hM1 agonist activity”. Further, the hClhep in series [3] is listed as 18.6 mL/min/kg. For the same molecule, in series [4], the rClhep is recorded as 58.7 mL/min/kg.
For the molecule `Cc1[nH]cc2c1C(=O)N(Cc1c(F)cc(-c3cccc4nn(C)cc34)cc1F)C2` [Compound 25a], the “hM1 activity (in words)” value on hM1 [1] is “inactive”.
